Results as given in ChEMBL document CHEMBL1131618, “Synthesis, activity, and structure--activity relationship studies of novel cationic lipids for DNA transfer” (1998).

Legend:
HeLa [1] = assay: Luciferase activity in human Hela cells; format: functional
How it was run: (§1)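 5×10^4 cells plated in DMEM at 37 °C, 5% CO2, and transfected after 24 h at 50/70% confluency in serum-free medium. CMV-luciferase plasmid mixed with cationic lipid in 75 mM NaCl final, four lipid:DNA ratios, added dropwise, triplicates. Serum added to 10% at 2 h, then 44 h more. Lysate supernatant read with 10 s luminometer counting. Value at optimal ratio.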

NIH3T3 [2] = assay: Luciferase activity in mouse fibroblasts NIH3T3 cells.; format: functional; how it was run: as §1
[3] = test system: CV1 cells (Cercopithecus aethiops); assay: Compound was tested for the impact of introduction of molecular probe as side chain entity in the linker position on expression of luciferase in transfected CV1 cells (RLU = luciferase activity in relative light units (RLU)/10 s for 10E3 plated c ells)
NIH3T3 [4] = assay: Compound was tested for the impact of introduction of molecular probe as side chain entity in the linker position on expression of luciferase in transfected NIH3T3 cells (RLU = luciferase activity in relative light units (RLU)/10 s for 10E3 plated cells); format: functional, Mus musculus; how it was run: as §1
HeLa [5] = assay: Compound was tested for the impact of introduction of a side chain entity in the linker position on expression of luciferase in transfected HeLa cells (RLU = luciferase activity in relative light units (RLU)/10 s for 10E3 plated cells); format: functional, Homo sapiens; how it was run: as §1
NIH3T3 [6] = assay: Compound was tested for the impact of introduction of a side chain entity in the linker position on expression of luciferase in transfected NIH3T3 cells (RLU = luciferase activity in relative light units (RLU)/10 s for 10E3 plated cells); format: functional, Mus musculus; how it was run: as §1
HeLa [7] = assay: Compound was tested for the impact of linker length on expression of luciferase in transfected HeLa cells (RLU = luciferase activity in relative light units (RLU)/10 s for 10E3 plated cells); format: functional, Homo sapiens; how it was run: as §1
CV-1 = assay: Compound was tested for luciferase activity in Monkey CV1 Cell Lines; format: functional, Cercopithecidae
How it was run: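 CV1 cells (5×10^4) plated in MEM at 37 °C, 5% CO2, and transfected after 24 h at 50/70% confluency in serum-free medium. CMV-luciferase plasmid mixed with lipid in 75 mM NaCl final, four lipid:DNA ratios, triplicates. 10% serum added at 2 h, then 44 h more. Lysates counted 10 s. Value reported at optimal ratio.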

HeLa [8] = assay: Compound was tested for the impact of polyamine geometry on expression of luciferase in transfected HeLa cells (RLU = luciferase activity in relative light units (RLU)/10 s for 10E3 plated cells); format: functional, Homo sapiens; how it was run: as §1
NIH3T3 [9] = assay: Compound tested for the impact on expression of luciferase in transfected NIH3T3 cells (RLU = luciferase activity in relative light units (RLU)/10 s for 10E3 plated cells); format: functional, Mus musculus; how it was run: as §1
NIH3T3 [10] = assay: Compound was tested for the impact of the length of the lipid on expression of luciferase in transfected NIH3T3 cells (RLU = luciferase activity in relative light units (RLU)/10 s for 10E3 plated cells); format: functional, Mus musculus; how it was run: as §1
HeLa [11] = assay: Compound was tested for the impact of the length of the lipid on expression of luciferase in transfected HeLa cells (RLU = luciferase activity in relative light units (RLU)/10 s for 10E3 plated cells); format: functional, Homo sapiens; how it was run: as §1

SMILES | Luciferase activity (HeLa [1]) [RLU 10s-1] | Luciferase activity (NIH3T3 [2]) [RLU 10s-1] | RLU (NIH3T3 [9]) | further results
CCCCCCCCCCCCCCCCCCN(CCCCCCCCCCCCCCCCCC)C(=O)[C@H](CCCCN)NC(=O)CNCCCNCCCCNCCCN | 700000 | 10000000 | – | –
CCCCCCCCCCCCCCCCCCN(CCCCCCCCCCCCCCCCCC)C(=O)C(CCCCNC(=O)CCCCC1SC[C@@H]2NC(=O)N[C@H]12)NC(=O)CNCCCNCCCCNCCCN (stereo partly drawn) | – | – | – | RLU [3]: 160000; RLU (NIH3T3 [4]): 5400000
CCCCCCCCCCCCCCCCCCN(CCCCCCCCCCCCCCCCCC)C(=O)C(CCCCNC(=O)OCc1ccccc1Cl)NC(=O)CNCCCNCCCCNCCCN (stereo not drawn) | 1400000 | 30000000 | – | RLU (HeLa [5]): 1400000; RLU (NIH3T3 [6]): 30000000
CCCCCCCCCCCCCCCCCCN(CCCCCCCCCCCCCCCCCC)C(=O)CCCCCNC(=O)CNCCCNCCCCNCCCN | 3500000 | – | – | RLU (HeLa [7]): 3500000
CCCCCCCCCCCCCCCCCCN(CCCCCCCCCCCCCCCCCC)C(=O)C(CCCCNC(=O)CCCC[C@H]1SC[C@@H]2NC(=O)N[C@@H]21)NC(=O)CNCCCNCCCCNCCCN (stereo partly drawn) | – | 5400000 | – | Luciferase activity (CV-1): 160000 RLU 10s-1
CCCCCCCCCCCCCCCCCCN(CCCCCCCCCCCCCCCCCC)C(=O)CNC(=O)CNCCN(CCN)CCN | 130000 | 20000000 | 20000000 | RLU (HeLa [8]): 130000
CCCCCCCCCCCCCCCCCCN(CCCCCCCCCCCCCCCCCC)C(=O)CNCCCN(CCCN)CCCCN(CCCN)CCCN | – | – | 59000000 | –
CCCCCCCCCCCCCCCCCCN(CCCCCCCCCCCCCCCCCC)C(=O)CNCCCNCCCCNCCCN | 2600000 | 2000000 | 2000000 | RLU (HeLa [7]): 2600000
CCCCCCCCCCCCCCCCCCN(CCCCCCCCCCCCCCCCCC)C(=O)C(CCC(=O)O)NC(=O)CNCCCNCCCCNCCCN (stereo not drawn) | – | – | – | RLU (HeLa [5]): 15000000; RLU (NIH3T3 [6]): 63000000
CCCCCCCCCCCCCCCCCCN(CCCCCCCCCCCCCCCCCC)C(=O)[C@H](CCC(=O)O)NC(=O)CNCCCNCCCCNCCCN | 15000000 | 63000000 | – | –
CCCCCCCCCCCCCCCCCCN(CCCCCCCCCCCCCCCCCC)C(=O)CNC(=O)CNCCN(CCCN)CCCCN(CCCN)CCCN | 580000 | 68000000 | – | –
CCCCCCCCCCCCCCCCCCN(CCCCCCCCCCCCCCCCCC)C(=O)CNC(=O)CNCCCNCCCCNCCCN | – | – | 54000000 | RLU (HeLa [8]): 2400000; RLU (HeLa [7]): 2400000; RLU (HeLa [5]): 10000000; RLU [3]: 7000; RLU (NIH3T3 [6]): 200000000; RLU (NIH3T3 [10]): 44000000; RLU (NIH3T3 [4]): 26000000; RLU (HeLa [11]): 890000
CCCCCCCCCCCCCCCCCCN(CCCCCCCCCCCCCCCCCC)C(=O)CNCCN(CCN)CCN | – | 1500000 | 1500000 | –
CCCCCCCCCCCCCCCCCCN(CCCCCCCCCCCCCCCCCC)C(=O)C(N)CCCN=C(N)N (stereo not drawn) | 4700 | 8700 | – | RLU (HeLa [5]): 4700; RLU (NIH3T3 [6]): 8700
CCCCCCCCCCCCCCCCCCN(CCCCCCCCCCCCCCCCCC)C(=O)C(CCCN=C(N)N)NC(=O)CNCCCNCCCCNCCCN (stereo in doubt; form 2) | 8200000 | 11000000 | – | –
CCCCCCCCCCCCCCCCCCN(CCCCCCCCCCCCCCCCCC)C(=O)C(CCCC/N=C(\S)Nc1ccc(-c2c3ccc(=[N+](C)C)cc-3oc3cc(N(C)C)ccc23)c(C(=O)[O-])c1)NC(=O)CNCCCNCCCCNCCCN (stereo not drawn) [CATIONIC LIPID] | – | 1200000 | – | RLU [3]: 130000; Luciferase activity (CV-1): 130000 RLU 10s-1; RLU (NIH3T3 [4]): 1200000
